pIC50: −log10 of the molar value.
How the values were obtained:
[1] = target: T1, recombinant human tyrosinase (Homo sapiens, UniProt P14679); assay: biochemical
T1 sequence (P14679 19-476 limits assumed): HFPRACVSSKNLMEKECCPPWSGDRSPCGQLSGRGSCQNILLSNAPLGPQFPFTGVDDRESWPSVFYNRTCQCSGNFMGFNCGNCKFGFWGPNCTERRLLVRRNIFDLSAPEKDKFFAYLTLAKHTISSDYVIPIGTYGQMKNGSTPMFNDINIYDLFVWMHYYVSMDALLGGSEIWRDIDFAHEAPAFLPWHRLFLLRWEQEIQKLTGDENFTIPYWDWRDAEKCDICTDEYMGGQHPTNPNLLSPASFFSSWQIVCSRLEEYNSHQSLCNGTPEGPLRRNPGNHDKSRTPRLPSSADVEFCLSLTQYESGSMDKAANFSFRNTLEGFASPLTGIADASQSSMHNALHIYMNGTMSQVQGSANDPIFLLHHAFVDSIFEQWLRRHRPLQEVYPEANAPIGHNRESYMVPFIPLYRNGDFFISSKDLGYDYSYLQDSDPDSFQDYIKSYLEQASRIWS

[2] = system: primary human epidermal melanocytes; assay: Melanin content assay in melanocyte cultures; type: cell-based; conditions: for inhibition of melanin production in melanocytes: 72 h of treatment, at similar doses, mean ± SD; for reduction in melanin synthesis: 72 h
[3] = system: primary melanocytes; assay: Cell viability; type: cell-based, human
Procedure, shortened: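 Neonatal foreskin primary human epidermal melanocytes at passages 4–6 were grown in Medium 254‑CF with melanocyte growth supplement at 37°C and 5% CO2. They were exposed to test compound for 72 h, starting 24 h after plating, alongside 0.1% (v/v) DMSO or medium vehicle controls. Cells were washed in Ca/Mg‑free PBS and loaded with 1 µM Calcein‑AM for 30 min at 37°C, protected from light. Fluorescence was read at ex 490/em 520 nm, with cell‑free blank wells.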

pIC50 [1] | SMILES | inhibition of melanin production in melanocytes [2] [%] | reduction in melanin synthesis ([2]; 4‐HR alone (comparator to 1 µM in combination)) [%] | maximum non‐cytotoxic dose for primary melanocytes [3] [µM] | reduction in melanin synthesis ([2]; niacinamide alone (comparator to 10 mM in combination)) [%]
4.89 | CCCCc1ccc(O)cc1O [4‐BR, 4‐butylresorcinol] | 28.6 ± 3 |  |  | 
4.80 | CCCCCCc1ccc(O)cc1O [4‐HR, 4‐hexylresorcinol] | 35 ± 1.9 | 7.3 ± 3 | 10 | 
< 3.00 | Oc1ccc(O)cc1 [Hydroquinone, hydroquinone] |  |  |  | 
 | NC(=O)c1cccnc1 [niacinamide] |  |  | 10000 | 7.2 ± 4.3

Source: publication PMC9305876 (International Journal of Cosmetic Science, 2022)
